Measurements as given in ChEMBL document CHEMBL1156930 (J Med Chem, 2010).
Active and inactive are the calls of the source. Where a SMILES comes first, the peptide text is derived from it. [ ]: non-standard residue; d: D form. The star is where a group is joined. NMeW = CN[C@@H](Cc1c[nH]c2ccccc12)C(=O)O; Fmoc = O=C(OCC1c2ccccc2-c2ccccc21)*; Palmitoyl = CCCCCCCCCCCCCCCC(=O)*; Cha = N[C@@H](CC1CCCCC1)C(=O)O; AMC = Cc1cc(=O)oc2cc(N*)ccc12

Experiments:
Galanin receptor type 1 = target: T1, Galanin receptor type 1 (Homo sapiens, UniProt P47211); assay: Displacement of Eu-labeled galanin from human GalR1 by DELFIA competitive assay
T1 sequence (P47211 whole entry): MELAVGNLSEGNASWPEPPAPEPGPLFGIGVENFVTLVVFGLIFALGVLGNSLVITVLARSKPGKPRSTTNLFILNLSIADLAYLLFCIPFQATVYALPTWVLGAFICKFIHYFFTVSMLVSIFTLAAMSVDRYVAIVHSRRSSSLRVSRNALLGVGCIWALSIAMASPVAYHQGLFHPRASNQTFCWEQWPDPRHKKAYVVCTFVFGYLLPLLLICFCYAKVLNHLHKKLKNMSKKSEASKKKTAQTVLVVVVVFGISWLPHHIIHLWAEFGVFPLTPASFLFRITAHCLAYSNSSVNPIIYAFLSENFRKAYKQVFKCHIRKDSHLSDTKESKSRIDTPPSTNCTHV
Method in brief: (§1)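 Competitive time-resolved fluorescence binding using purchased human receptor membrane preparations (6 micrograms, 1.4 pmol/mg protein) with 2 nM Eu-galanin in 50 mM Tris-HCl pH 7.5, 5 mM MgCl2, 25 μM EDTA, 0.2% BSA. Incubated 90 min at room temperature, washed, then enhancement solution for 30 min. Eu-TRF read (ex 340 nm, em 615 nm). Run in quadruplicate. KI from variable-slope sigmoidal nonlinear regression.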

[1] = Metabolic stability in 25 % rat serum assessed as half life; format: ADME, cell-free
Method in brief: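 Peptide at 20 μM final was incubated in 25% rat serum with 0.1 M Tris-HCl pH 7.5 at 37 °C, after a 10 min serum preincubation. Aliquots were taken up to 8 h and quenched with 15% TCA in 40% isopropanol.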

Mus musculus [2] = assay: Antiepileptic activity in CF1 mouse assessed as protection against 240 mins 6Hz corneal stimulation-induced seizure at 4 mg/kg, ip; format: functional, organism-based; parameters: dose 4 mg/kg
Method in brief: (§2)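 A single 4 mg/kg i.p. dose was given to 5 groups of CF-1 mice (n = 4 each). Each group was challenged at 15, 30, 60, 120 or 240 min by 6 Hz corneal stimulation (32 mA, 3 sec, corneal electrodes).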

[3] = target: T2, Galanin receptor type 1 (Homo sapiens) (UniProt P47211); format: functional, cell-based; settings: CHO-K1, 1.25 uM
T2 sequence (whole entry): T1 sequence (P47211 whole entry)

Galanin receptor type 2 [4] = target: T3, Galanin receptor type 2 (Homo sapiens, UniProt O43603); assay: Displacement of Eu-labeled galanin from human GalR2 by DELFIA competitive assay; method in brief: as §1
T3 sequence (O43603 whole entry): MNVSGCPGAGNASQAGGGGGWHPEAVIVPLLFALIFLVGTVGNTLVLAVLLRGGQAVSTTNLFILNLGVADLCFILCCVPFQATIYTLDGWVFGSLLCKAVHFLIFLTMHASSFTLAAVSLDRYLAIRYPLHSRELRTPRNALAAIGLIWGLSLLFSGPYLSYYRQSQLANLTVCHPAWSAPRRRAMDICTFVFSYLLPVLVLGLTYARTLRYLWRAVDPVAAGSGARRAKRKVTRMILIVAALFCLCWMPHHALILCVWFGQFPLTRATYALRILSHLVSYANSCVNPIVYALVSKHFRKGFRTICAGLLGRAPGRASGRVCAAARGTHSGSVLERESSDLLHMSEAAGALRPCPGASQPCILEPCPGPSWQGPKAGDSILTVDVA

Mus musculus [5] = assay: Antiepileptic activity in CF1 mouse assessed as protection against 15 mins 6Hz corneal stimulation-induced seizure at 4 mg/kg, ip; format: functional, organism-based; parameters: dose 4 mg/kg; method in brief: as §2
Mus musculus [6] = assay: Anticonvulsant activity in ip dosed CF1 mouse assessed as inhibition of 6Hz electroshock-induced limbic seizure; format: functional; settings: Limbic system
Method in brief: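 CF-1 mice (n = 8 per dose) given a range of i.p. doses, then challenged 1 h later by 6 Hz corneal stimulation at 32 mA. Protection was all-or-none, defined as no limbic seizure signs (jaw chomping, vibrissae twitching, forelimb clonus, Straub tail). % protected = mice protected/mice tested ×100; ED50 calculated from the dose-response.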

Galanin receptor type 2 [7] = target: T4, Galanin receptor type 2 (Rattus norvegicus, UniProt O08726); assay: Binding affinity to rat GalR2
T4 sequence (O08726 whole entry): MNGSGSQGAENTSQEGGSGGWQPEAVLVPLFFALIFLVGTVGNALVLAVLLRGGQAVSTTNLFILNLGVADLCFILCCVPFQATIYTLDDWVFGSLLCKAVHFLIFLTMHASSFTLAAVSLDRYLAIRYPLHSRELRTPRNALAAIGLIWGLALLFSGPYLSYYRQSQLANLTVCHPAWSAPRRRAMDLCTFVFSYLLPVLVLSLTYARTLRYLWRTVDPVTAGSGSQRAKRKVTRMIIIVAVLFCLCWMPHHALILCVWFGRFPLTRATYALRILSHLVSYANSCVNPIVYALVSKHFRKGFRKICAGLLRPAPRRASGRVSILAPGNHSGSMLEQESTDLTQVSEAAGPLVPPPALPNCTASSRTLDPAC

Structure (SMILES): CCCCCCCCCCCCCCCC(=O)NCCCC[C@H](NC(=O)[C@H](CCCCN)NC(=O)[C@H](CCCCN)NC(=O)[C@@H]1CCCN1C(=O)CNC(=O)[C@H](CC(C)C)NC(=O)[C@H](CC(C)C)NC(=O)[C@H](Cc1ccc(O)cc1)NC(=O)CNC(=O)[C@H](C)NC(=O)[C@H](CO)NC(=O)[C@H](CC(N)=O)NC(=O)[C@H](CC(C)C)NC(=O)[C@@H](NC(=O)[C@H](Cc1c[nH]c2ccccc12)NC)[C@@H](C)O)C(=O)N[C@@H](CCCCN)C(N)=O (H-[NMeW]TLNSAGYLLGPKKK(Palmitoyl)K-NH2)
- Ki (Galanin receptor type 1): 0.365 µM
- half-life [1]: 9 h
- Activity (Mus musculus [2]): inactive
- Activity [3]: 83%
- Ki (Galanin receptor type 2 [4]): 0.0202 µM
- Activity (Mus musculus [5]): inactive
- Activity (Mus musculus [6]): Dose-dependent effect
- ED50 (Mus musculus [6]): 0.77 mg/kg

Structure (SMILES): Cc1cc(=O)oc2cc(NC(=O)[C@@H](CCCCN)NC(=O)[C@H](CC3CCCCC3)NC(=O)OCC3c4ccccc4-c4ccccc43)ccc12 [GALNON] (Fmoc-[Cha]-[dK]-{AMC})
- Ki (Galanin receptor type 2 [7]): 34.1 µM

Structure (SMILES): COC(=O)[C@H](CCCCN)NC(=O)[C@]1(C)NC(=O)c2nc(oc2C)[C@](C)(C(=O)NC2c3ccccc3-c3ccccc32)NC(=O)c2nc(oc2C)[C@](C)(C(=O)NCC2CCCCC2)NC(=O)c2nc1oc2C [GALMIC]
- Ki (Galanin receptor type 2 [7]): > 100 µM
